Assay results gathered from unrelated publications.
Compare with care: the assays were run in different laboratories.
Target: Casein kinase I isoform alpha (CSNK1A1, Homo sapiens, UniProt P48729)

SMILES	observed	action	method	cells	tested at	measurement	value
Cc1cc(Nc2cc(N3CCN(C)CC3)nc(Sc3ccc(NC(=O)C4CC4)cc3)n2)[nH]n1	enzyme activity	inhibitor	–	–	0.5 µM	activity vs control	96.7%
CCN1CCN(Cc2ccc(NC(=O)c3ccc(C)c(/C=C/c4cnc5[nH]ccc5c4OC)c3)cc2C(F)(F)F)CC1	target engagement in cells	inhibitor	chemoproteomics	A-375	0.5 µM	inhibition	-75.1%
CCC(=O)N[C@H]1CC[C@@H](C(=O)N(C)c2ccc(-c3nc4ccccc4o3)cc2)C1	cell-free assay	–	competition with immobilised ligand	–	1 µM	remaining binding	82%
COc1cc2c(Nc3ccc(Br)cc3F)ncnc2cc1OCC1CCN(C)CC1	cell-free assay	–	–	–	0.5 µM	remaining signal	102%
CCCS(=O)(=O)Nc1ccc(F)c(C(=O)c2c[nH]c3ncc(-c4ccc(Cl)cc4)cc23)c1F	enzyme activity	inhibitor	–	–	1 µM	inhibition	< 10%
O=C(Nc1cnn(-c2csc(C(=O)NC3COC3)c2)c1)Nc1c(F)cccc1Cl	enzyme activity	inhibitor	–	–	5 µM	remaining activity	76.6%
c1ccc(CNc2nc(N3CCOc4ccccc43)nc3c2CCCC3)cc1	target engagement in cells	inhibitor	chemoproteomics	–	20 mM	inhibition	-1.4%
CCc1ccccc1C(=O)Nc1n[nH]c2c(C)c(F)c(C3C(C#N)=C(C)N(C)C(C)=C3C#N)cc12	cell-free assay	–	competition with immobilised ligand	–	1 µM	remaining binding	96%
O=C1Nc2ccc(Cl)cc2C1=Cc1cc(Cl)c(O)c(Cl)c1	cell-free assay	–	–	–	0.5 µM	remaining signal	92.6%
Cc1ccc(C(=O)Nc2ccc(CN3CCN(C)CC3)c(C(F)(F)F)c2)cc1C#Cc1cnc2cccnn12	enzyme activity	inhibitor	–	–	23.5 nM	remaining activity	86%
CCN1CCN(Cc2ccc(NC(=O)c3ccc(C)c(Oc4ccnc5[nH]ccc45)c3)cc2C(F)(F)F)CC1	target engagement in cells	inhibitor	chemoproteomics	A-375	50 nM	inhibition	-28%
CN(C)C1CCN(CC#Cc2nn(C3CCCC3)c3nc(NCc4ccccc4)ncc23)C1 (stereo not drawn)	enzyme activity	inhibitor	FRET	–	1 µM	inhibition	2%
Cc1cc(-n2nc(Cc3cc(F)cc(C(F)(F)F)c3)nc2C)ccc1C(N)=O	cell-free assay	–	competition with immobilised ligand	–	1 µM	remaining binding	100%
COc1cc2ncnc(Nc3ccc(Oc4ccccc4)c(C)c3C)c2cc1OC	enzyme activity	inhibitor	–	–	1 µM	inhibition	3%
CN(C)C(=O)Cn1cc(-c2nc(C3(c4ccc(-c5cnc(N)nc5)cc4)CC3)no2)cn1	cell-free assay	–	competition with immobilised ligand	–	1 µM	remaining binding	62%
COc1cc(OC)c(C=C2C(O)=Nc3ccccc32)c(OC)c1	cell-free assay	inhibitor	–	–	0.5 µM	remaining signal	59.6%
O=C(O)[C@@H]1[C@@H](Cn2nnc3ccccc3c2=O)CC[C@H]1C(=O)c1ccc(OCCC2CCOCC2)cc1	cell-free assay	–	competition with immobilised ligand	–	1 µM	remaining binding	97%
O=C1NC(=O)c2cc(Nc3ccc(F)cc3)c(Nc3ccc(F)cc3)cc21	cell-free assay	inhibitor	–	–	0.5 µM	remaining signal	88%
COc1cc(-c2cn(C3CCc4c(F)cccc4N(CC(F)(F)F)C3=O)nn2)ccc1-n1cnc(C)c1 (stereo not drawn)	cell-free assay	–	competition with immobilised ligand	–	1 µM	remaining binding	100%
CC(C)(C)c1nc(-c2cccc(NS(=O)(=O)c3c(F)cccc3F)c2F)c(-c2ccnc(N)n2)s1	enzyme activity	inhibitor	radiometric	–	1 µM	remaining activity	94%
O=C(NS(=O)(=O)c1ccc(NCC2CCOCC2)c([N+](=O)[O-])c1)c1ccc(N2CCN(Cc3ccc(C(F)(F)F)cc3-c3ccc(Cl)cc3)CC2)cc1Oc1cnc2[nH]ccc2c1	cell-free assay	–	competition with immobilised ligand	–	1 µM	remaining binding	96%
COc1cccc2c(NCc3ccccc3)nc(-n3c(N)nc4ccccc43)nc12	target engagement in cells	inhibitor	chemoproteomics	–	20 mM	inhibition	4.9%
O=Nc1c(-c2c(O)[nH]c3cc(Br)ccc23)[nH]c2ccccc12	enzyme activity	inhibitor	–	–	0.5 µM	activity vs control	95.1%
CO[C@H]1CC[C@H](CNc2ccc(S(=O)(=O)NC(=O)c3ccc(N4CCN(CC5=C(c6ccc(Cl)cc6)CC(C)(C)CC5)CC4)cc3Oc3cnc4[nH]ccc4c3)cc2[N+](=O)[O-])CC1	cell-free assay	–	competition with immobilised ligand	–	1 µM	remaining binding	85%
